The record followed here is ChEMBL document CHEMBL4304834, “3-Amino-chromanes and Tetrahydroquinolines as Selective 5-HT2B, 5-HT7, or σ1 Receptor Ligands” (ACS Med Chem Lett, 2019).

Structures are written as SMILES.

Common to all, as to format: cell-based
For experiment [1], the target named is T1, Muscarinic acetylcholine receptor M5 (Homo sapiens, UniProt P08912).
T1 sequence (P08912 whole entry): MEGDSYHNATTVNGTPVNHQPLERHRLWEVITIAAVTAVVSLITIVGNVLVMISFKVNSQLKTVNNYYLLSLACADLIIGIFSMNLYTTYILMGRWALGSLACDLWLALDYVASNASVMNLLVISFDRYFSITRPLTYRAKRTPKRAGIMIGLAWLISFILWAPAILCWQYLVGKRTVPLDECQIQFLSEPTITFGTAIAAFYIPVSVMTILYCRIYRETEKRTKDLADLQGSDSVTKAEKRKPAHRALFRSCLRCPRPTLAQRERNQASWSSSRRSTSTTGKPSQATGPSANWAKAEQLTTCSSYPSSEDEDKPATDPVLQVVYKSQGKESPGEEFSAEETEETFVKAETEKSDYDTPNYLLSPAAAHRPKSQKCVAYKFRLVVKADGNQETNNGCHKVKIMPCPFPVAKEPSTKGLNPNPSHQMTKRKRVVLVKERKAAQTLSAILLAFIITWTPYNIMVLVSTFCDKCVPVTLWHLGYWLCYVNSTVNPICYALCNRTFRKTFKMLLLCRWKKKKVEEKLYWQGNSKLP
As to the kind of experiment: Displacement of [3H]-QNB/[3H]-NMS from human recombinant Muscarinic acetylcholine M5 receptor expressed in stable CHO cells after 90 mins by microbeta scintillation counting method. An outline of the steps:
(§1)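 Radioligand binding was run by the NIMH Psychoactive Drug Screening Program. Compounds were first screened at 10 μM. Those giving ≥50% binding were taken to full competition curves. Ki is reported as pKi from a sigmoidal curve fit of triplicate measurements in a single experiment; the error is the curve-fit error.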
Background: In a radioligand displacement assay an active substance lowers the binding of a labelled ligand.

In experiment [2] the target is T2, Alpha-1D adrenergic receptor (Homo sapiens, UniProt P25100).
T2 sequence (P25100 whole entry): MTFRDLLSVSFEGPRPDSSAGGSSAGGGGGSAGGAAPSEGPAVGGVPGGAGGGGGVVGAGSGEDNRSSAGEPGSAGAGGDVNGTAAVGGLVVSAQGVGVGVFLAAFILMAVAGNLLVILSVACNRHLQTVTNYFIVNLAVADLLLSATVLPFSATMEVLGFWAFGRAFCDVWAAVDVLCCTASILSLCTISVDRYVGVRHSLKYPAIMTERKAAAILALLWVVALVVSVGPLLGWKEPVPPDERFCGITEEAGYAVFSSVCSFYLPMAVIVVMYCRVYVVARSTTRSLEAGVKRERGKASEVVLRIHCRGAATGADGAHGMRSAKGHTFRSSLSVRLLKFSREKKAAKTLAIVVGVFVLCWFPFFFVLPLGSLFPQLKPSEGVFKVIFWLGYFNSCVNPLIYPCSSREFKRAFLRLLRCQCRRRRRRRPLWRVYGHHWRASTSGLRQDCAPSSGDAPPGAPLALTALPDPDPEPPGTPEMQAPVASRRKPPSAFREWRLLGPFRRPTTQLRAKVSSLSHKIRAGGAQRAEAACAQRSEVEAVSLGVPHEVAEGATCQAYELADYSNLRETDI
As to the kind of experiment: Displacement of [3H]-Prazosin from human recombinant adrenergic Alpha1D receptor expressed in cells after 90 mins by microbeta scintillation counting method. The gist of the method:
as §1

Experiment [3] has as its target T3, Muscarinic acetylcholine receptor M2 (Homo sapiens) (UniProt P08172).
T3 sequence (whole entry): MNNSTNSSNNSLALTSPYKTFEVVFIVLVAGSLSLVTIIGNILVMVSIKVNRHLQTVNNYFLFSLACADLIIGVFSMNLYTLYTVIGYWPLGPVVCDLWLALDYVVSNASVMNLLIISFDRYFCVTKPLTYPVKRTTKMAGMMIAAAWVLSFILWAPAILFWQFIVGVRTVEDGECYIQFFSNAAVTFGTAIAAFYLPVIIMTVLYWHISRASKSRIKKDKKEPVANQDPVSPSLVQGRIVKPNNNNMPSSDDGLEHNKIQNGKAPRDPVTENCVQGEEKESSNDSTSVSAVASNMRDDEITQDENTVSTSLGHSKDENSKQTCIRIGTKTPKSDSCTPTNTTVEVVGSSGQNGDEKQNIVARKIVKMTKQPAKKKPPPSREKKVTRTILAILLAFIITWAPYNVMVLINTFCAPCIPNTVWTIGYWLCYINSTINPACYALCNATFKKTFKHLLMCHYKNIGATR
Briefly: Displacement of [3H]-QNB/[3H]-NMS from human recombinant Muscarinic acetylcholine M2 receptor expressed in stable CHO cells at 10 uM after 90 mins by microbeta scintillation counting method relative to control.

For the next experiment, the target named is Histamine H4 receptor (Homo sapiens, UniProt Q9H3N8). Briefly: Displacement of [3H]-Histamine from human recombinant histamine H4 receptor expressed in HEKT cells at 10 uM after 90 mins by microbeta scintillation counting method relative to control. The gist of the method:
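Radioligand binding run by the NIMH Psychoactive Drug Screening Program. […] Otherwise Ki comes from sigmoidal curve fits of triplicate measurements in a single experiment, or is averaged over repeated experiments each run in triplicate.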

Experiment [4] concerns the target 5-hydroxytryptamine receptor 7 (Homo sapiens, UniProt P34969). As to the kind of experiment: Displacement of [3H]-LSD from human recombinant 5-HT7 receptor expressed in stable HEK cells after 90 mins by microbeta scintillation counting method. An outline of the steps: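 Run by NIMH Psychoactive Drug Screening Program. Otherwise, competition binding curves are generated and pKi is taken from a sigmoidal curve fit. Data are either triplicate measurements within one experiment, with the error from the fit, or the mean of repeated experiments, each run in triplicate.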

Experiment [5] addresses 5-hydroxytryptamine receptor 1D (Homo sapiens, UniProt P28221). As to the kind of experiment: Displacement of [3H]5-CT from human recombinant 5-HT1D receptor transiently expressed in HEKT cells after 90 mins by microbeta scintillation counting method. The gist of the method: as §1
In the next experiment the target is D(1A) dopamine receptor (Homo sapiens, UniProt P21728). As to the kind of experiment: Displacement of [3H]-SCH23390 from human recombinant dopamine D1 receptor expressed in HEKT cells at 10 uM after 90 mins by microbeta scintillation counting method relative to control.
The target in experiment [6] is T4, Alpha-2B adrenergic receptor (Homo sapiens, UniProt P18089).
T4 sequence (P18089 whole entry): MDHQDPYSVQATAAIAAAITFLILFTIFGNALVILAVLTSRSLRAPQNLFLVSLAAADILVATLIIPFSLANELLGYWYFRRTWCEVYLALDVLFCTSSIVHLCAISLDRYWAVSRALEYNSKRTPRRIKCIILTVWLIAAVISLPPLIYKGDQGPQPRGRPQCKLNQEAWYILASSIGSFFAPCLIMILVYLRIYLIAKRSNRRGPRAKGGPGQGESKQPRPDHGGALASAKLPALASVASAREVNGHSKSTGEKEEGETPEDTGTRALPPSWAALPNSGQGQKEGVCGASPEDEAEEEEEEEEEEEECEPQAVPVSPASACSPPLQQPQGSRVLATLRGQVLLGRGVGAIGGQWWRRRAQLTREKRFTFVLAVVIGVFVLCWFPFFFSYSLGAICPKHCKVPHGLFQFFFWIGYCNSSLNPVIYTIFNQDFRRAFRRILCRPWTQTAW
Briefly: Displacement of [3H]-Rauwolscine from human recombinant adrenergic Alpha2B receptor expressed in HEKT cells after 90 mins by microbeta scintillation counting method. An outline of the steps: as §1

The term inhibition denotes the drop in the measured response relative to a control, in per cent.

Chain of 5-hydroxytryptamine receptor 7 (P34969 whole entry): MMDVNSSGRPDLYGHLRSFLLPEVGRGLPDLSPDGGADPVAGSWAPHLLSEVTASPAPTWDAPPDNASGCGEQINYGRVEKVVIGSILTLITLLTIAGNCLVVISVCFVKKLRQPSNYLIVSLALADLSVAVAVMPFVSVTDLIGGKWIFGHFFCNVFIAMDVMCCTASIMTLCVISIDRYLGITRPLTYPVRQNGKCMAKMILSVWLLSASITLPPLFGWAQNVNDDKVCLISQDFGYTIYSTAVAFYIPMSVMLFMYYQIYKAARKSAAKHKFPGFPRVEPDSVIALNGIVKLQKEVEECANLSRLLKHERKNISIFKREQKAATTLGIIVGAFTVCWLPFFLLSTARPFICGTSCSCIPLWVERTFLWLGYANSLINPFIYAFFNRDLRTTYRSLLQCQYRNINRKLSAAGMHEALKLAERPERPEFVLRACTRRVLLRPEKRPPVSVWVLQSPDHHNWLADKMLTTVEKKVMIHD
Chain of 5-hydroxytryptamine receptor 1D (P28221 whole entry): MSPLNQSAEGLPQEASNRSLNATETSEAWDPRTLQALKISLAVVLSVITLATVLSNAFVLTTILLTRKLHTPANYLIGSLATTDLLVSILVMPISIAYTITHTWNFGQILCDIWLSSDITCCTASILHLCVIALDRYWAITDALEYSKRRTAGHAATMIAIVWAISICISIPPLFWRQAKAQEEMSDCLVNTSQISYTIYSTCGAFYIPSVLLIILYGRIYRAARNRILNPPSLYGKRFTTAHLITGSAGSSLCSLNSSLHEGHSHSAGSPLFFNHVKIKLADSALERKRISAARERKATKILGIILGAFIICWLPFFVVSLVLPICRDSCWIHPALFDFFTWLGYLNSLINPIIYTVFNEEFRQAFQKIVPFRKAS
Chain of Histamine H4 receptor (Q9H3N8 whole entry): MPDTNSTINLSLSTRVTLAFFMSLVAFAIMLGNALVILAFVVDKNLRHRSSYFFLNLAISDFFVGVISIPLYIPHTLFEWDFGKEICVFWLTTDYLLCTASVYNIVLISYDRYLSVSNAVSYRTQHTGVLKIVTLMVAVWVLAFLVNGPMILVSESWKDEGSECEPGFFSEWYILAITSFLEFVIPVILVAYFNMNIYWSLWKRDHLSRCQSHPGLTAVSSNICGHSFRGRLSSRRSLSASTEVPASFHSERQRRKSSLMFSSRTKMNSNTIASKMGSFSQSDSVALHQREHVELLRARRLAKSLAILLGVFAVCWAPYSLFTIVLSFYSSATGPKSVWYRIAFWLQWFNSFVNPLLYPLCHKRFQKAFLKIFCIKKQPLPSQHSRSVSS
Chain of D(1A) dopamine receptor (P21728 whole entry): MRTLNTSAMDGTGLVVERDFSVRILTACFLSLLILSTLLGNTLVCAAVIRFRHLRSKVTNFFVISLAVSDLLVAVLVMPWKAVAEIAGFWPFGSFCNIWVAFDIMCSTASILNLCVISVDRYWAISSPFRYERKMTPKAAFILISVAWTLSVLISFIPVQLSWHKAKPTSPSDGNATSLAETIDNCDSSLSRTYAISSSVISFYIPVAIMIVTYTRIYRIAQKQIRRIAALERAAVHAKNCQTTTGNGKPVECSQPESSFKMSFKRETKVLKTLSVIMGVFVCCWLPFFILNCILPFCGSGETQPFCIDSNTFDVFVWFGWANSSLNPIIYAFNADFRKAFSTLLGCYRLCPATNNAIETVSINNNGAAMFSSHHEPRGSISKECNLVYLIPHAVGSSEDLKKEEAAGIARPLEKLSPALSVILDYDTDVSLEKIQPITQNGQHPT

With `COc1cc(OC)c2c(c1)OC[C@@]1(C)NCC[C@@H]21` (racemic), the Ki is > 10 µM in experiment [1]; > 10 µM in experiment [2]; 1.26 µM in experiment [4] (read-out: pKi (converted)); > 10 µM in experiment [5]; > 10 µM in experiment [6]. Moreover, the inhibition (in experiment [3]; on Histamine H4 receptor; on D(1A) dopamine receptor) was < 50% in each case.

For `C[C@@]12CN(c3ccccc3)c3ccccc3[C@@H]1CCN2` (racemic), the Ki in experiment [1] is > 10 µM; in experiment [2], 1 µM; in experiment [4] (read-out: Ki) it was 0.0063 µM; in experiment [5], > 10 µM; in experiment [6], > 10 µM.

Regarding `CC[C@H]1c2cc(OC)ccc2CC[C@@]1(C)N` (racemic), the Ki is > 10 µM in experiment [1]; > 10 µM in experiment [2]; > 10 µM in experiment [4] (read-out: pKi (converted)); > 10 µM in experiment [5]; 5.01 µM in experiment [6]. Moreover, the inhibition (in experiment [3]; at Histamine H4 receptor; on D(1A) dopamine receptor) was < 50% throughout.

Regarding `CC[C@H]1c2cc(C)ccc2OC[C@@]1(C)N` (racemic), the Ki in experiment [1], in experiment [2], in experiment [4] (read-out: pKi (converted)), in experiment [5] and in experiment [6] was > 10 µM in each case. In addition, the inhibition (in experiment [3]; on Histamine H4 receptor; on D(1A) dopamine receptor) was < 50% throughout.

Take `CC[C@H]1c2ccccc2N(c2ccccc2)C[C@@]1(C)N` (racemic): the Ki in experiment [1] was > 10 µM; in experiment [2], > 10 µM; in experiment [4] (read-out: pKi (converted)) it was 1 µM; in experiment [5], > 10 µM; in experiment [6] it was 0.398 µM.
